The source of these data is publication PMC6497404 (Vaccine, 2019).

One assay relates to BALB/c mice. Description: Serum antibody ELISA after immunization with antigen-pulsed dendritic cells. The assay is classed as in vivo, mouse. The note with it: after first booster; mimotope-pulsed DCs i.p.; sera diluted 1:200. In outline:
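Female BALB/c mice, 5–7 weeks old. Bone-marrow DCs pulsed with peptide antigen (1 μM) on day 6, matured with PGE₂ (10⁻⁷M) plus LPS (2 μg/ml) for 24h from day 7, washed on day 9. 5 × 10⁵ DCs in DPBS given i.p., with i.p. boosts of fresh pulsed DCs without adjuvant at days 14 and 28. Controls received DCs or DPBS. Sera diluted 1:200 and tested by ELISA.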
In general terms: In an ELISA, binding on a coated surface is turned into a signal by an enzyme label.

Assay [1] concerns C. albicans SC5314 (disseminated candidiasis in BALB/c mice). Nature of the assay: Active vaccination. The class given is in vivo, Candida albicans. The note with it: mimotope-pulsed DCs; lethal i.v. challenge; extended observation.

With HYKTYGGYW [PS31], in the assay on BALB/c mice, the “Antibody ELISA titers in immune sera against the mimotope” value (shortened to “Antibody ELISA titers in immune sera”) was “highest”.

For the sequence SWYEGLRLI [PS55], the “Protection against disseminated candidiasis (mimotope vaccination)” value in assay [1] is “neither of the two other mimotopes PS55 or PS76 induced protection”.

On to SYLTTGGFW [PS28], for which the “Antibody ELISA titers in immune sera” value with BALB/c mice is “highest”.

Regarding WVPPGSWYL [PS2], the “Antibody ELISA titers in immune sera” value with BALB/c mice is “highest”.

On to YRQFVTGFW [PS76], for which the “Protection against disseminated candidiasis (mimotope vaccination)” value in assay [1] was “neither of the two other mimotopes PS55 or PS76 induced protection”.
